{"source": "paper PMC12234697", "about": "(Scientific Reports, 2025)", "key": {"[1]": {"test_system": "HBV-expressing HepG2.2.15.7 cells", "format": "cell-based", "conditions": "Hepatitis B virus", "summary_of_the_method": "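HBV-producing HepG2.2.15.7 cells (derived from HepG2.2.15) were exposed to test compound at 0.1, 0.3, 1, 3, 10, 30 and 100 µM, […]. Enveloped Dane particles in the supernatant were captured by anti-HBs immunoprecipitation, and HBV DNA was then quantified by real-time PCR with S-gene primers/probe. Cell viability was read in parallel, n = 3. IC50 and CC50 were derived from dose curves.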"}, "[2]": {"experiment": "Cell viability of HepG2.2.15.7 cells", "format": "cell-based", "conditions": "human", "summary_of_the_method": "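HepG2.2.15.7 cells (stable high-level HBV expression) seeded at 1.5 × 10^5 cells/well, grown overnight and PBS-washed. Fresh medium with compound (0.1, 0.3, 1, 3, 10, 30, 100 µM final; DMSO stocks) added for 48 h. Cell viability measured, n = 3; CC50 derived from the dose-response.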"}, "[3]": {"test_system": "LHBs protein and HBc protein", "experiment": "Western blot analysis of intracellular HBV proteins", "format": "cell-based, hepatitis B virus", "conditions": "HepG2.2.15.7 cells; hit compound 16 10 µM, 38 and 39 30 µM; n = 3", "summary_of_the_method": "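Treated HepG2.2.15.7 cells were lysed in RIPA buffer and soluble protein was run on SDS-PAGE, then transferred to PVDF. Blots were blocked, then given primary antibodies (including rabbit polyclonal anti-HBc; β-actin as loading control) at 4 °C overnight and secondaries 1 h at room temperature. ECL detection; bands quantified by densitometry, n = 3.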"}, "precore mRNA and pgRNA": {"test_system": "precore mRNA and pgRNA", "experiment": "Measurement of intracellular HBV RNA by real-time PCR", "format": "cell-based, hepatitis B virus", "conditions": "HepG2.2.15.7 cells; hit compound 16 10 µM, 38 and 39 30 µM; n = 3", "summary_of_the_method": "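Total RNA from treated HepG2.2.15.7 cells was TRIzol-extracted and reverse-transcribed with DNase treatment. SYBR Green real-time PCR used primers PCP/BC1 for precore mRNA and PGP/BC1 for precore mRNA plus pgRNA, normalised to GAPDH. n = 3; Mann-Whitney U test, p < 0.05.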"}, "[4]": {"conditions": "no reference given; cited from earlier work"}}, "note": "Where two headings read alike, the source gives them in different places.", "data": [{"smiles": "C=C[C@H]1C[N@@]2CC[C@H]1C[C@@H]2[C@@H](O)c1ccnc2ccc(OC)cc12", "note": "[Compound 39, quinidine]", "values": [{"measurement": "IC50", "setting": "[1]; HepG2.2.15.7, read-out: IC50 (HBV DNA after the immunoprecipitation)", "result": 18.6, "unit": "µM"}, {"measurement": "IC50", "setting": "[1]; HepG2.2.15.7, read-out: IC50 against HBV expressed in µg/mL", "result": 2.8, "unit": "µg/mL"}, {"measurement": "CC50 at 48 h", "setting": "[2]", "result": 131, "unit": "µM"}, {"measurement": "HBc protein level (western blot)", "setting": "[3]", "result": "no significant differences"}, {"measurement": "LHBs protein level (western blot)", "setting": "[3]", "result": "no significant differences"}, {"measurement": "pgRNA level compared to a control", "setting": "precore mRNA and pgRNA", "result": "no significant difference"}, {"measurement": "precore mRNA level compared to a control", "setting": "precore mRNA and pgRNA", "result": "no significant difference"}, {"measurement": "effective blood concentration for arrhythmia", "setting": "[4]", "result": "2.3 to 5.0", "unit": "µg/mL"}]}]}
